The record followed here is the M2OR odorant receptor database.
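Note: active if original authors judged signal statistically different from baseline.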

In this experiment the target is T1, OR2W1 (Homo sapiens) (UniProt Q9Y3N9).
T1 sequence (whole entry): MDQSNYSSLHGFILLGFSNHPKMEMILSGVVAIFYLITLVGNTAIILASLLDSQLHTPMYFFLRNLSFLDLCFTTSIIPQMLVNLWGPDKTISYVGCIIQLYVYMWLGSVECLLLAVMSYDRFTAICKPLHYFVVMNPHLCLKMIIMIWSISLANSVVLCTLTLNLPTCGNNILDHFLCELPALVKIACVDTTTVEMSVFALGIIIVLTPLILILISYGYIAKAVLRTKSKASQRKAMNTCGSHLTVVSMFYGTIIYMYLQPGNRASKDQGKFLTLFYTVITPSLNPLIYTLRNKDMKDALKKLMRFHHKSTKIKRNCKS
The settings on record: stereoisomer not certain. Summed up: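 Each receptor–molecule pair is labelled responsive or non-responsive (inactive) according to whether the original authors judged the measured signal statistically different from baseline. The data were taken from the main text and supplementary material of published papers and checked for typos and inconsistencies. Assay methods differed by source, with transient luciferase assays in mammalian cell lines being common.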
On to `CC(C)CCCCCCCCCCC=O`, for which the “odorant receptor agonist call” value is “inactive”.

With `CC(C)=CC1CC(C)CCO1` (centres undefined), the “odorant receptor agonist call” value was “inactive”.

Regarding `CC(C)CC=O`, the “odorant receptor agonist call” value was “inactive”.

On to `CCC(C)CCC(=O)[O-]` (centres undefined), for which the “odorant receptor agonist call” value is “active”.

In the case of `c1ccccc1`, the “odorant receptor agonist call” value is “inactive”.

Regarding `CC12CCC(CC1=O)C2(C)C` (centres undefined), the “odorant receptor agonist call” value was “inactive”.

Regarding `CC=CC(=O)C1=C(C)C=CCC1(C)C`, the “odorant receptor agonist call” value was “inactive”.

As for `Cc1occc1S`, the “odorant receptor agonist call” value was “inactive”.

As for `COc1ccc2ccc(=O)oc2c1`, the “odorant receptor agonist call” value is “inactive”.

For `CCCCCCCCCCO`, the “odorant receptor agonist call” value was “active”.

As for `Cc1c[nH]c2ccccc12`, the “odorant receptor agonist call” value was “inactive”.

As for `CC(=O)OCC=C(C)C`, the “odorant receptor agonist call” value was “active”.

In the case of `CC(=O)C1=NCCS1`, the “odorant receptor agonist call” value was “inactive”.

Consider `CCCCCCCCC(=O)O`, for which the “odorant receptor agonist call” value is “active”.

Consider `CCCCC(CC)CCC(=O)O` (centres undefined), for which the “odorant receptor agonist call” value is “inactive”.

Take `CC(C)CO`: the “odorant receptor agonist call” value was “inactive”.

In the case of `CCOC(C)OCC`, the “odorant receptor agonist call” value was “inactive”.

Take `CCCCOC(=O)C(C)OC(=O)CCC` (centres undefined): the “odorant receptor agonist call” value was “inactive”.

For `CCCCCC=O`, the “odorant receptor agonist call” value is “inactive”.

Regarding `CCCCC(=O)CC(C)=O`, the “odorant receptor agonist call” value was “active”.

Turning to `CCO`, the “odorant receptor agonist call” value was “inactive”.

For the compound `CCCCCC(=O)CC(C)=O`, the “odorant receptor agonist call” value was “active”.

Take `CCC(S)C(C)=O` (centres undefined): the “odorant receptor agonist call” value was “inactive”.

With `COC1=C(C)OC(C)C1=O` (centres undefined), the “odorant receptor agonist call” value was “inactive”.

On to `CCCC(=O)C(C)=O`, for which the “odorant receptor agonist call” value was “active”.

Take `CCC(C)C(=O)OC` (centres undefined): the “odorant receptor agonist call” value was “inactive”.

For `CCCCCC(=O)CC`, the “odorant receptor agonist call” value is “active”.

On to `CSSc1ccoc1C`, for which the “odorant receptor agonist call” value is “inactive”.

With `CC(=O)Oc1ccccc1`, the “odorant receptor agonist call” value was “inactive”.

In the case of `CC(=O)OCc1ccccc1`, the “odorant receptor agonist call” value was “active”.

For `COc1nccnc1C(C)C`, the “odorant receptor agonist call” value was “inactive”.

On to `CCOc1ccc2ccccc2c1`, for which the “odorant receptor agonist call” value was “active”.

On to `CC=CC(=O)C(C)CC` (centres undefined), for which the “odorant receptor agonist call” value was “inactive”.

As for `CCC=O`, the “odorant receptor agonist call” value was “inactive”.
